Data as given in ChEMBL document CHEMBL4118057, “Cytotoxic Bagremycins from Mangrove-Derived Streptomyces sp. Q22” (J Nat Prod, 2017).
Activity calls are given as the source filed them. No cut-off for these calls is given here.

Experiments:
Escherichia coli = test: Antimicrobial activity against Escherichia coli ATCC 25922 after 12 hrs by micro broth dilution method; assay type: functional, organism-based
Summary of the method: (§1)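 Micro broth dilution: compound stock serially diluted with 50% DMSO (final volume 200 μL), inoculated with 2 μL of 10^8 cf/mL culture, incubated 37 °C for 12 h. Clear wells and the next dilutions plated on nutrient agar, incubated 37 °C for 12 h. MIC taken as the dilution that inhibited growth.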

Staphylococcus aureus = test: Antimicrobial activity against methicillin-resistant Staphylococcus aureus ATCC 43300 after 12 hrs by micro broth dilution method; assay type: functional, organism-based
Summary of the method: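 Test compounds serially diluted in 50% DMSO in broth microdilution plates. Each well received 2 μL of a 10^8 cf/mL culture, then incubated at 37 °C for 12 h overnight and read by eye. Clear wells and the next dilutions were plated on nutrient agar for 12 h at 37 °C. MIC was taken as the growth-inhibiting dilution. Gentamicin served as positive control.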

Candida albicans = test: Antimicrobial activity against Candida albicans after 12 hrs by micro broth dilution method; assay type: functional, organism-based; summary of the method: as §1
U-251 = test: Cytotoxicity against human U251 cells after 72 hrs by sulforhodamine B assay; assay type: functional, cell-based; settings: U-251, 72 h
Summary of the method: (§2)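 SRB assay. C6 and U251 in DMEM with 10% FBS, SHG44 in RPMI-1640, all at 37 °C, 5% CO2. Cells adhered 24 h, then were exposed to a range of concentrations for 72 h. Fixed in cold 50% TCA at 4 °C for 1 h, stained with 0.4% SRB for 10 min, rinsed with 1% acetic acid. Dye dissolved in 10 mM Tris, OD read at 515 nm. Viability taken as treated/control OD; IC50 by logistic fit; n = 5.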

U-87 MG [1] = test: Cell cycle arrest in human U87MG cells assessed as accumulation at S phase at 0.8 uM after 12 hrs by propidium iodide staining based flow cytometric method (reference value: 32.49%); assay type: functional, U-87MG ATCC
U-87 MG [2] = test: Cell cycle arrest in human U87MG cells assessed as increase in accumulation at G0/G1 phase at 0.8 uM after 12 hrs by propidium iodide staining based flow cytometric method relative to control; assay type: functional, U-87MG ATCC
U-87 MG [3] = test: Induction of apoptosis in human U87MG cells assessed as increase in total apoptotic cells at 10 uM after 72 hrs by annexin-V-FITC/propidium iodide staining based flow cytometric method relative to control; assay type: functional, U-87MG ATCC
Summary of the method: (§3)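 U87MG cells were exposed for 24, 48 or 72 h, and 1 × 10^6 cells were harvested and washed in cold PBS. They were stained in binding buffer with annexin V-FITC and PI for 15 min at room temperature. Flow cytometry used 488 nm excitation with emission at 530/575 nm. Early plus late apoptotic cells were summed, and the untreated control was subtracted.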

C6 = test: Cytotoxicity against rat C6 cells after 72 hrs by sulforhodamine B assay; assay type: functional, cell-based; settings: C6, 72 h; summary of the method: as §2
U-87 MG [4] = test: Induction of apoptosis in human U87MG cells assessed as increase in total apoptotic cells at 10 uM after 48 hrs by annexin-V-FITC/propidium iodide staining based flow cytometric method relative to control; assay type: functional, U-87MG ATCC; summary of the method: as §3
[5] = Cytotoxicity against human SHG44 cells after 72 hrs by sulforhodamine B assay; assay type: functional, cell-based; settings: SHG-44, 72 h; summary of the method: as §2
U-87 MG [6] = test: Induction of apoptosis in human U87MG cells assessed as increase in total apoptotic cells at 10 uM after 24 hrs by annexin-V-FITC/propidium iodide staining based flow cytometric method relative to control; assay type: functional, U-87MG ATCC; summary of the method: as §3
U-87 MG [7] = test: Cytotoxicity against human U87MG cells after 72 hrs by sulforhodamine B assay; assay type: functional, cell-based, U-87MG ATCC; summary of the method: as §2
U-87 MG [8] = test: Cell cycle arrest in human U87MG cells assessed as accumulation at G2/M phase at 0.8 uM after 12 hrs by propidium iodide staining based flow cytometric method (reference value: 9.37%); assay type: functional, U-87MG ATCC
U-87 MG [9] = test: Induction of apoptosis in human U87MG cells assessed as increase in total apoptotic cells at 4.4 uM after 24 hrs by annexin-V-FITC/propidium iodide staining based flow cytometric method relative to control; assay type: functional, U-87MG ATCC; summary of the method: as §3
U-87 MG [10] = test: Cell cycle arrest in human U87MG cells assessed as accumulation at G2/M phase at 4.4 uM after 12 hrs by propidium iodide staining based flow cytometric method (reference value: 9.37%); assay type: functional, U-87MG ATCC
U-87 MG [11] = test: Induction of apoptosis in human U87MG cells assessed as increase in total apoptotic cells at 4.4 uM after 48 hrs by annexin-V-FITC/propidium iodide staining based flow cytometric method relative to control; assay type: functional, U-87MG ATCC; summary of the method: as §3
U-87 MG [12] = test: Cell cycle arrest in human U87MG cells assessed as increase in accumulation at G0/G1 phase at 4.4 uM after 12 hrs by propidium iodide staining based flow cytometric method relative to control; assay type: functional, U-87MG ATCC
U-87 MG [13] = test: Cell cycle arrest in human U87MG cells assessed as accumulation at S phase at 2.2 uM after 12 hrs by propidium iodide staining based flow cytometric method (reference value: 32.49%); assay type: functional, U-87MG ATCC
U-87 MG [14] = test: Induction of apoptosis in human U87MG cells assessed as increase in total apoptotic cells at 4.4 uM after 72 hrs by annexin-V-FITC/propidium iodide staining based flow cytometric method relative to control; assay type: functional, U-87MG ATCC; summary of the method: as §3
U-87 MG [15] = test: Cell cycle arrest in human U87MG cells assessed as accumulation at S phase at 4.4 uM after 12 hrs by propidium iodide staining based flow cytometric method (reference value: 32.49%); assay type: functional, U-87MG ATCC
U-87 MG [16] = test: Cell cycle arrest in human U87MG cells assessed as increase in accumulation at G0/G1 phase at 8.8 uM after 12 hrs by propidium iodide staining based flow cytometric method relative to control; assay type: functional, U-87MG ATCC
U-87 MG [17] = test: Induction of apoptosis in human U87MG cells assessed as increase in total apoptotic cells at 2.2 uM after 48 hrs by annexin-V-FITC/propidium iodide staining based flow cytometric method relative to control; assay type: functional, U-87MG ATCC; summary of the method: as §3
U-87 MG [18] = test: Induction of apoptosis in human U87MG cells assessed as increase in total apoptotic cells at 2.2 uM after 24 hrs by annexin-V-FITC/propidium iodide staining based flow cytometric method relative to control; assay type: functional, U-87MG ATCC; summary of the method: as §3
U-87 MG [19] = test: Cell cycle arrest in human U87MG cells assessed as accumulation at G2/M phase at 2.2 uM after 12 hrs by propidium iodide staining based flow cytometric method (reference value: 9.37%); assay type: functional, U-87MG ATCC
U-87 MG [20] = test: Induction of apoptosis in human U87MG cells assessed as increase in total apoptotic cells at 2.2 uM after 72 hrs by annexin-V-FITC/propidium iodide staining based flow cytometric method relative to control; assay type: functional, U-87MG ATCC; summary of the method: as §3
U-87 MG [21] = test: Cell cycle arrest in human U87MG cells assessed as accumulation at S phase at 8.8 uM after 12 hrs by propidium iodide staining based flow cytometric method (reference value: 32.49%); assay type: functional, U-87MG ATCC
U-87 MG [22] = test: Cell cycle arrest in human U87MG cells assessed as increase in accumulation at G0/G1 phase at 2.2 uM after 12 hrs by propidium iodide staining based flow cytometric method relative to control; assay type: functional, U-87MG ATCC
U-87 MG [23] = test: Cell cycle arrest in human U87MG cells assessed as accumulation at G2/M phase at 8.8 uM after 12 hrs by propidium iodide staining based flow cytometric method (reference value: 9.37%); assay type: functional, U-87MG ATCC

Structure (SMILES) | Activity (Escherichia coli) | Activity (Staphylococcus aureus) | Activity (Candida albicans) | IC50 (U-251) [µM] | IC50 (C6) [µM] | IC50 [5] [µM] | IC50 (U-87 MG [7]) [µM] | other results
C=Cc1ccc(OC(=O)c2ccc(O)c(N)c2S)cc1 | inactive | inactive | inactive |  |  |  |  | 
COc1cccc2c1C(=O)c1c(O)c3c(c(O)c1C2=O)C[C@@](O)(C(=O)CO)C[C@@H]3O[C@H]1C[C@H](N)[C@H](O)[C@H](C)O1 [DOXORUBICIN] |  |  |  | 3.3 | 0.5 | 1.9 | 0.4 | Activity (U-87 MG [1]): 10.84%; Activity (U-87 MG [2]): 24.74%; Activity (U-87 MG [3]): 26.87%; Activity (U-87 MG [4]): 10.42%; Activity (U-87 MG [6]): 3.17%; Activity (U-87 MG [8]): 6.28%
O=C1Oc2ccc(cc2)[C@H](O)CNc2cc1ccc2O | inactive | inactive | inactive |  |  |  |  | 
C=Cc1ccc(OC(=O)c2ccc(O)c(N)c2)cc1 | inactive | inactive | inactive |  |  |  |  | 
C=Cc1ccc(OC(=O)c2ccc(O)cc2)cc1 | inactive | inactive | inactive |  |  |  |  | 
C=Cc1ccc(O)cc1 | inactive | inactive | inactive |  |  |  |  | 
C=Cc1ccc(OC(=O)c2ccc(O)c(NC(C)=O)c2)cc1 | inactive | inactive | inactive | 9.7 | 13.3 | 7.3 | 10.2 | 
C=Cc1ccc(OC(=O)c2ccc(O)c(N)c2SC[C@@H](NC(C)=O)C(=O)O)cc1 | inactive | inactive | inactive | 4.3 | 6.4 | 2.4 | 2.2 | Activity (U-87 MG [9]): 3.36%; Activity (U-87 MG [10]): 8.92%; Activity (U-87 MG [11]): 61.16%; Activity (U-87 MG [12]): 16.18%; Activity (U-87 MG [13]): 27.23%; Activity (U-87 MG [14]): 93%; Activity (U-87 MG [15]): 16.76%; Activity (U-87 MG [16]): 20.56%; Activity (U-87 MG [17]): 20.59%; Activity (U-87 MG [18]): 0.96%; Activity (U-87 MG [19]): 8.92%; Activity (U-87 MG [20]): 58.32%; Activity (U-87 MG [21]): 13.77%; Activity (U-87 MG [22]): 5.71%; Activity (U-87 MG [23]): 7.53%
C=Cc1ccc(O[C@H]2O[C@H](CO)[C@H](O)[C@H](O)[C@H]2O)cc1 | inactive | inactive | inactive |  |  |  |  | 
